NPY-Y2 PAM-ag – potentiators or agonists of human neuropeptide Y receptor Y2; P49146; cells expressing NPY-Y2, potentiator/agonist read-out; 220,000 compounds, 0.45% hits; activation, % at 3.6 µM; in the data active = activation above about 27%;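 note: cells stimulated with NPY near EC25 plus isoproterenol at EC100; 0% = vehicle plus submaximal agonist and 100% = vehicle plus saturating agonist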
Measles CPE – protection of cells from measles virus. Measles virus-infected cells, CPE protection, absorbance. protection (pct of control), % at 4 µM. AID 841. 140,000 compounds, 1.5% hits; in the data active = protection mostly above about 24%, no sharp cut-off; inactive = mostly below about 26%
NPY-Y1 PAM-ag – human NPY-Y1 potentiation or agonism, primary screen; AID 1304; P25929; activation, % at 3.6 µM; NPY-Y1 expressing cells, potentiator/agonist activation; 220,000 compounds, 0.37% hits; in the data active = activation above about 33%, passing the limit was not always enough;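 note: cells stimulated with NPY at EC10 then isoproterenol at EC100; 0% = low agonist plus stimulus and 100% = saturating agonist plus stimulus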
Target sequence (P25929 whole entry, looked up): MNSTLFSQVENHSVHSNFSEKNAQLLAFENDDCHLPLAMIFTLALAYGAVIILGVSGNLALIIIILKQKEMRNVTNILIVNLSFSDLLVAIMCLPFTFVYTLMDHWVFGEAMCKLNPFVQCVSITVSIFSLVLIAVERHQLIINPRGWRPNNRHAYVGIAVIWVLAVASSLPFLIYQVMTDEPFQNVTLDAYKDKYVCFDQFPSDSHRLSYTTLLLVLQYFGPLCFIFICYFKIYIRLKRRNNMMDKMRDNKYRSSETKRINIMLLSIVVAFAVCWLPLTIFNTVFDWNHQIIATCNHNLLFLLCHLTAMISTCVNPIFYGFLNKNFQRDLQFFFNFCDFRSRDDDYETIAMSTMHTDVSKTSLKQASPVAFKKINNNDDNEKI
NPY Y2 blocker – NPY-Y2 (human) receptor antagonism | NPY-Y2 expressing cells, antagonist mode | 140,000 compounds, 0.99% hits | P49146 | inhibition, % at 2.7 µM | AID 793;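 note: 0% = vehicle with agonist challenge and 100% = reference antagonist with challenge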
NPY-Y1 antag – blocks the human neuropeptide Y Y1 receptor; HEK293-CNG Y1 cells, membrane potential fluorescence; NPY at EC95, then isoproterenol; inhibition, % at 3.6 µM; 200,000 compounds, 1% hits;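 active = inhibition above the campaign mean inhibition of all tested compounds plus 3 SD, cut at about 20% in these data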;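 note: 0% = DMSO wells given NPY plus isoproterenol and 100% = isoproterenol alone without NPY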
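Material: HEK293 Y1/CNG channel cell line; also added: NPY (25 nM), isoproterenol (1 µM), Ro 20-1724 (25 µM); doses: one concentration, 3.6 µM, in 0.4% DMSO; schedule: compound incubation 1 h at room temperature, readout 45 min post-stimulation; technique: membrane potential fluorescence; measure: fluorescence ratio normalized to % inhibition between controls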
Rad51 HR inh – blocks human Rad51 in homologous recombination; inhibition, % at 10 µM; hRad51 DNA strand exchange, fluorescence dequenching; Q06609; 200,000 compounds, 0.085% hits;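 active = inhibition above 40% at the single screening dose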;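 note: 0% = DMSO control wells and 100% = blanks with heterologous ssDNA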
Target sequence (Q06609 whole entry, looked up): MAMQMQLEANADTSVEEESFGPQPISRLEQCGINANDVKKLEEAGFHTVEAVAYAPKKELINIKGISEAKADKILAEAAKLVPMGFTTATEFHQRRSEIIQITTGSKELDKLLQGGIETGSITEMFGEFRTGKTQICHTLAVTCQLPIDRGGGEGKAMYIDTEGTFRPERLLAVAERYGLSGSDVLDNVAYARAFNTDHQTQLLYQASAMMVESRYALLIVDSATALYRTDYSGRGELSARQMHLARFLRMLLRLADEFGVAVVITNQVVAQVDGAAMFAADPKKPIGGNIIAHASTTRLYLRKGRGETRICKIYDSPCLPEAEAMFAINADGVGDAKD
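Read-out basis: percent inhibition relative to plate controls and blanks / Assay system: human Rad51 nucleoprotein filaments preassembled on unlabelled ssDNA / Timing: filaments 15 min 37 °C, then compound 30 min / Control set: per-plate controls and blanks / Technique: fluorescence dequenching at 485/520 nm / Compound: 10 µM final, single point / Also added: Fluorescein- and BHQ1-tagged 47-mer duplex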
NPY-Y1 ant conf – confirmation of human neuropeptide Y receptor Y1 antagonists. shares compounds with NPY-Y1 antag. HEK293-CNG NPY-Y1, membrane potential fluorescence, cAMP; NPY challenge against isoproterenol-raised cAMP. inhibition, % at 3.6 µM. 1,200 compounds, 21% hits; in the data active = inhibition above about 20%;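 note: 0% = vehicle with agonist plus stimulus and 100% = stimulus alone without agonist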
NPY2 antag ctr – antagonizes human NPY-Y2, counter-screen to NPY-Y1 antagonists; inhibition, % at 3.6 µM; HEK293 NPY-Y2 CNG membrane potential fluorescence, antagonism; cells given NPY, then isoproterenol; shares compounds with NPY-Y1 antag; 1,200 compounds, 28% hits;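 note: 0% = DMSO with agonist challenge and 100% = reference antagonist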
Starred values were filed as active, the others as inactive; · = not tested or not shown. Sampled rows, rich in hits. Any-hit rate of the full collection: about 2.8%. Cut-off read from the data, not from the text of the source, unless noted: active = inhibition above about 17%; inactive = the rest.

SMILES | NPY-Y2 PAM-ag | Measles CPE | NPY-Y1 PAM-ag | NPY Y2 blocker | NPY-Y1 antag | Rad51 HR inh | NPY-Y1 ant conf | NPY2 antag ctr
Cn1cnnc1SCC(=O)c1cc2ccccc2o1 | 6 | · | 14 | · | 63* | 1 | -2 | -1
C/C(=N\O)C(=O)NCCN(C)C | -3 | 18 | 5 | 0 | 6 | -9 | · | ·
COc1ccccc1CCNC(=O)CSc1ccc(-c2ccco2)nn1 | 1 | · | -16 | · | 22* | -6 | 2 | 2
CCC(CC)C(=O)Nc1ccc(C(=O)Nc2cc(C)on2)cc1 | 4 | · | 12 | · | -2 | -4 | · | ·
Nc1nc(SCCO)[nH]c(=O)c1NC(=O)c1ccccc1F | 4 | · | -22 | · | -3 | 4 | · | ·
O=C(Nc1nc2c(Br)cc(Br)cc2c(=O)s1)C1CCC1 | -7 | · | -11 | · | · | -28 | · | ·
CC1CCCCC1NC(=O)CN1C(=O)NC(Cc2ccccc2)(Cc2ccccc2)C1=O (centres undefined) | -25 | 4 | -37 | 16 | 24* | · | 31* | 28*
COc1ccc(CC2(CO)CCN(CC3=CC[C@H]4C[C@@H]3C4(C)C)CC2)cc1 | -7 | · | -1 | · | 22* | -9 | 11 | 12
COC(=O)c1ccc(OCC2c3cc(OC)c(OC)cc3CCN2C(=O)c2ccco2)cc1 (centres undefined) | -15 | 6 | -30 | 14 | 22* | -5 | 20 | 18*
COCCCN1CCN(C2Cc3ccccc3Sc3ccc(Cl)cc32)CC1 (centres undefined) | -33 | 15 | -60 | 16 | 26* | · | 8 | 16
CCSc1ncc(/C=N/Nc2ccc([N+](=O)[O-])cc2)n1C | 13 | 7 | 1 | 3 | -9 | -35 | · | ·
C/C(=N\Nc1ccc(S(=O)(=O)N2CCOCC2)cc1[N+](=O)[O-])C(C)C | 11 | · | -11 | · | 0 | 0 | · | ·
COc1ccc(N(C)S(=O)(=O)c2cccc(C(=O)N(C)Cc3ccc(C)o3)c2)cc1 | -14 | · | -9 | · | 31* | -13 | 7 | 16
CCn1c(=O)cc(SCC(=O)N2CCN(c3ccccc3F)CC2)c2ccccc21 | -70 | 20 | 3 | 12 | 24* | -1 | 14 | 12
Cc1ccc(Cl)cc1NC(=O)COC(=O)c1ccccc1O | -2 | · | -11 | · | · | 14 | · | ·
CCc1cccc(CC)c1NC(=O)Cn1c(-c2ccc(F)cc2)noc1=O | -12 | · | -7 | · | 30* | 12 | 17 | 6
O=C(COC(=O)C12CC3CC(CC(O)(C3)C1)C2)NCCc1ccc(Cl)cc1 | 1 | · | 19 | · | 2 | -1 | · | ·
COc1cc([N+](=O)[O-])ccc1NC(=O)CSc1n[nH]c(C(C)C)n1 | 0 | · | -25 | · | -3 | 4 | · | ·
Cc1ccccc1N1Cc2ccccc2C1 | 1 | 26 | 9 | 3 | -4 | 9 | · | ·
CCCCOC(=O)C[N+](C)(C)CCOC1CC2CCC1(C)C2(C)C (centres undefined) | -9 | 13 | -28 | 5 | 28* | -10 | 8 | 9
COC(=O)c1cc(-c2ccc(Br)cc2)on1 | -44 | 15 | -49 | 15 | 23* | · | 12 | 17*
COc1ccc(OCc2nnc(SCC(=O)c3ccccc3)o2)cc1 | -32 | · | -20 | · | 13 | -17 | · | ·
O=C(/C=C/c1ccc(Cl)cc1)NCCSc1ccccc1 | -19 | 15 | -39 | 5 | 29* | · | 20* | 43*
CC(C)NC[C@H](O)COc1cccc2[nH]ccc12 | · | · | · | · | · | 7 | · | ·
CCn1cc(C(=O)OCC(=O)OC2CC(C)CCC2C(C)C)c(=O)c2ccc(C)nc21 (centres undefined) | -1 | 14 | -22 | 4 | 21* | -6 | 11 | 8
SMILES | NPY-Y2 PAM-ag | Measles CPE | NPY-Y1 PAM-ag | NPY Y2 blocker | NPY-Y1 antag | Rad51 HR inh | NPY-Y1 ant conf | NPY2 antag ctr
O=[N+]([O-])c1cc2c(c(CSc3ncccn3)c1)OCOC2 | -7 | · | 4 | · | 24* | 6 | 3 | 6
CSc1nc(N2CCN(c3ccccc3Cl)CC2)c2ccccc2n1 | -34 | · | -64 | · | 30* | · | 22* | 27*
Cc1ccc(S(=O)(=O)N(CC(=O)N2CCN(c3ccc(F)cc3)CC2)C2CCCCC2)cc1 | -14 | 4 | -32 | 0 | -1 | -2 | · | ·
Cn1c(=O)c2c(ncn2CC(=O)N/N=C/C=C\c2ccccc2[N+](=O)[O-])n(C)c1=O | -3 | · | 11 | · | · | · | · | ·
NC(=O)COC(=O)CSc1cccc2cccc(Cl)c12 | -34 | · | -48 | · | 27* | 0 | 13 | 14
Cc1cccc(-c2nc(CS(=O)CC(=O)NC3CCCC3)c(C)o2)c1 (centres undefined) | -2 | 9 | 1 | 2 | 2 | -3 | · | ·
CCNc1c(C(=O)O)ccc2c1C(=O)c1ccccc1C2=O | -6 | 9 | -12 | 4 | -2 | -10 | · | ·
COc1cc(C(C(=O)NC2CCCCC2)N(C(=O)Cc2c[nH]c3ccccc23)c2ccccc2C)cc(OC)c1OC (centres undefined) | -1 | 14 | -13 | 4 | -2 | 4 | · | ·
CCOC(=O)C1=C(C)N=c2s/c(=C/c3ccccc3)c(=O)n2C1c1ccc(OC)c(OC)c1 (centres undefined) | -6 | 17 | 3 | -1 | -4 | · | · | ·
Cc1scc(C(=O)N2CCN(S(C)(=O)=O)CC2)c1-c1ccccc1 | 4 | 11 | -34 | 3 | -1 | 0 | · | ·
COC(=O)N/N=C/c1cn(CC(C)COc2ccccc2)c2ccccc12 (centres undefined) | -2 | 13 | 28 | 0 | 3 | -7 | · | ·
Cc1cccc(N2CCN(C(=O)c3ccc(CNc4c(N5CCC(C)CC5)c(=O)c4=O)cc3)CC2C)c1 (centres undefined) | -13 | · | -11 | · | 9 | 4 | · | ·
Cc1ccc(NC(=O)OCc2cn(-c3ccc(Cl)cc3)nn2)cc1 | -7 | 8 | -21 | 15 | 29* | · | 18 | 18*
CCN1/C(=C/c2sc(-c3ccccc3C)c[n+]2C)Sc2ccccc21 | 21 | · | -10 | · | 40* | -74 | 28* | 15
CC1(C)CC(=O)C=C(NNC(=O)OC(C)(C)C)C1 | -5 | · | -13 | · | 22* | 6 | -2 | 1
Cc1ccc(S(=O)(=O)N2CCN(C(C)C(=O)Nc3ccccc3-c3ccccc3)CC2)cc1 (centres undefined) | 1 | 7 | 3 | 7 | 4 | 5 | · | ·
O=C(Nc1ccc(F)cc1F)c1sccc1SCc1cccc(C(F)(F)F)c1 | -22 | 9 | -32 | 7 | 48* | · | 23* | 17*
COCC(=O)Nc1ccccc1C#N | -19 | 10 | -40 | 2 | 21* | · | 2 | 1
C=CCNC(=S)N/N=C/c1ccc(C(C)(C)C)cc1 | -34 | · | -28 | · | 23* | -4 | 11 | 6
